# Laboratory results published in ChEMBL document CHEMBL5550111, “Design, synthesis and biological evaluation of aryloxy thiophosphoramidate triesters of anticancer nucleoside analogues” (Bioorg Med Chem, 2024).
# What was measured:
# PC-3 [1] = test: Cytotoxicity against human PC-3 cells assessed as maximum inhibition of cell viability upto 198 uM incubated for 72 hrs by MTS assay relative to control; assay type: functional; details: up to 198 µM
# In short: (§1)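 Cells seeded at 0.5 to 100 × 10^3 per well the day before drug addition, then exposed to compound for 72 h. MTS added afterwards, with a further 4 h at 37 °C, and absorbance read. Tested in duplicate at 9 serial 3.16-fold dilutions, top concentration 198 μM. MI% is the maximum inhibition of viability across the tested range.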
# HT-29 [2] = test: Cytotoxicity against human HT-29 cells assessed as inhibition of cell viability incubated for 72 hrs by MTS assay; assay type: functional, cell-based; details: HT-29, 72 h
# In short: (§2)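 Cells seeded at 0.5 to 100 × 10^3 per well the day before treatment, then exposed for 72 h to 9 serial concentrations (3.16-fold dilutions, top 198 μM), in duplicate. MTS added for a final 4 h at 37 °C and absorbance read. IC50 is the concentration giving 50% loss of viability. MI% is the maximum inhibition over the tested range.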
# HepG2 [3] = test: Cytotoxicity against human HepG2 cells assessed as inhibition of cell viability incubated for 72 hrs by MTS assay; assay type: functional, cell-based; details: HepG2, 72 h; in short: as §2
# MCF7 = test: Cytotoxicity against human MCF7 cells assessed as maximum inhibition of cell viability upto 198 uM incubated for 72 hrs by MTS assay relative to control; assay type: functional; details: up to 198 µM; in short: as §1
# HepG2 [4] = test: Cytotoxicity against human HepG2 cells assessed as maximum inhibition of cell viability upto 198 uM incubated for 72 hrs by MTS assay relative to control; assay type: functional; details: up to 198 µM; in short: as §1
# RT112/84 [5] = test: Cytotoxicity against human RT112/84 cells assessed as inhibition of cell viability incubated for 72 hrs by MTS assay; assay type: functional, cell-based; details: RT112/84, 72 h; in short: as §2
# NCI-H1975 = test: Cytotoxicity against human NCI-H1975 cells assessed as maximum inhibition of cell viability upto 198 uM incubated for 72 hrs by MTS assay relative to control; assay type: functional; details: up to 198 µM; in short: as §1
# RL [6] = test: Cytotoxicity against human RL cells assessed as maximum inhibition of cell viability upto 198 uM incubated for 72 hrs by MTS assay relative to control; assay type: functional; details: up to 198 µM; in short: as §1
# OVCAR-3 [7] = test: Cytotoxicity against human OVCAR-3 cells assessed as inhibition of cell viability incubated for 72 hrs by MTS assay; assay type: functional, cell-based; details: OVCAR-3, 72 h; in short: as §2
# RL [8] = test: Cytotoxicity against human RL cells assessed as inhibition of cell viability incubated for 72 hrs by MTS assay; assay type: functional, cell-based; in short: as §2
# RT112/84 [9] = test: Cytotoxicity against human RT112/84 cells assessed as maximum inhibition of cell viability upto 198 uM incubated for 72 hrs by MTS assay relative to control; assay type: functional; details: up to 198 µM; in short: as §1
# [10] = Cytotoxicity against human T24/83 cells assessed as inhibition of cell viability incubated for 72 hrs by MTS assay; assay type: functional, cell-based; details: T24/83, 72 h; in short: as §2
# MIA PaCa-2 [11] = test: Cytotoxicity against human MIA PaCa-2 cells assessed as inhibition of cell viability incubated for 72 hrs by MTS assay; assay type: functional, cell-based; details: MIA PaCa-2, 72 h; in short: as §2
# K562 [12] = test: Cytotoxicity against human K562 cells assessed as inhibition of cell viability incubated for 72 hrs by MTS assay; assay type: functional, cell-based; details: K562, 72 h; in short: as §2
# A498 [13] = test: Cytotoxicity against human A498 cells assessed as inhibition of cell viability incubated for 72 hrs by MTS assay; assay type: functional, cell-based; details: A498, 72 h; in short: as §2
# A498 [14] = test: Cytotoxicity against human A498 cells assessed as maximum inhibition of cell viability upto 198 uM incubated for 72 hrs by MTS assay relative to control; assay type: functional; details: up to 198 µM; in short: as §1
# A2780 [15] = test: Cytotoxicity against human A2780 cells assessed as inhibition of cell viability incubated for 72 hrs by MTS assay; assay type: functional, cell-based; details: A2780, 72 h; in short: as §2
# A2780 [16] = test: Cytotoxicity against human A2780 cells assessed as maximum inhibition of cell viability upto 198 uM incubated for 72 hrs by MTS assay relative to control; assay type: functional; details: up to 198 µM; in short: as §1
# HT-29 [17] = test: Cytotoxicity against human HT-29 cells assessed as maximum inhibition of cell viability upto 198 uM incubated for 72 hrs by MTS assay relative to control; assay type: functional; details: up to 198 µM; in short: as §1
# RPMI-8226 [18] = test: Cytotoxicity against human RPMI-8226 cells assessed as maximum inhibition of cell viability upto 198 uM incubated for 72 hrs by MTS assay relative to control; assay type: functional; details: up to 198 µM; in short: as §1
# MOLT-4 [19] = test: Cytotoxicity against human MOLT-4 cells assessed as inhibition of cell viability incubated for 72 hrs by MTS assay; assay type: functional, cell-based; details: MOLT-4, 72 h; in short: as §2
# [20] = Cytotoxicity against human T24/83 cells assessed as maximum inhibition of cell viability upto 198 uM incubated for 72 hrs by MTS assay relative to control; assay type: functional; details: up to 198 µM; in short: as §1
# RPMI-8226 [21] = test: Cytotoxicity against human RPMI-8226 cells assessed as inhibition of cell viability incubated for 72 hrs by MTS assay; assay type: functional, cell-based; details: RPMI-8226, 72 h; in short: as §2
# MDA-MB-231 = test: Cytotoxicity against human MDA-MB-231 cells assessed as maximum inhibition of cell viability upto 198 uM incubated for 72 hrs by MTS assay relative to control; assay type: functional; details: up to 198 µM; in short: as §1
# PANC-1 [22] = test: Cytotoxicity against human PANC-1 cells assessed as maximum inhibition of cell viability upto 198 uM incubated for 72 hrs by MTS assay relative to control; assay type: functional; details: up to 198 µM; in short: as §1
# MIA PaCa-2 [23] = test: Cytotoxicity against human MIA PaCa-2 cells assessed as maximum inhibition of cell viability upto 198 uM incubated for 72 hrs by MTS assay relative to control; assay type: functional; details: up to 198 µM; in short: as §1
# 5637 [24] = test: Cytotoxicity against human 5637 cells assessed as inhibition of cell viability incubated for 72 hrs by MTS assay; assay type: functional, cell-based; details: Homo sapiens, 5637, 72 h; in short: as §2
# KG-1 [25] = test: Cytotoxicity against human KG-1 cells assessed as maximum inhibition of cell viability upto 198 uM incubated for 72 hrs by MTS assay relative to control; assay type: functional; details: up to 198 µM; in short: as §1
# HL-60 [26] = test: Cytotoxicity against human HL-60 cells assessed as inhibition of cell viability incubated for 72 hrs by MTS assay; assay type: functional, cell-based; details: HL-60, 72 h; in short: as §2
# SK-MES-1 [27] = test: Cytotoxicity against human SK-MES-1 cells assessed as inhibition of cell viability incubated for 72 hrs by MTS assay; assay type: functional, cell-based; details: SK-MES-1, 72 h; in short: as §2
# [28] = Cytotoxicity against human ACHN-luc2 cells assessed as inhibition of cell viability incubated for 72 hrs by MTS assay; assay type: functional, cell-based; details: ACHN-luc2, 72 h; in short: as §2
# COLO 205 [29] = test: Cytotoxicity against human COLO 205 cells assessed as maximum inhibition of cell viability upto 198 uM incubated for 72 hrs by MTS assay relative to control; assay type: functional; details: up to 198 µM; in short: as §1
# 5637 [30] = test: Cytotoxicity against human 5637 cells assessed as maximum inhibition of cell viability upto 198 uM incubated for 72 hrs by MTS assay relative to control; assay type: functional; details: up to 198 µM; in short: as §1
# CAKI-2 [31] = test: Cytotoxicity against human CAKI-2 cells assessed as inhibition of cell viability incubated for 72 hrs by MTS assay; assay type: functional, cell-based; details: CAKI-2, 72 h; in short: as §2
# K562 [32] = test: Cytotoxicity against human K562 cells assessed as maximum inhibition of cell viability upto 198 uM incubated for 72 hrs by MTS assay relative to control; assay type: functional; details: up to 198 µM; in short: as §1
# OVCAR-3 [33] = test: Cytotoxicity against human OVCAR-3 cells assessed as maximum inhibition of cell viability upto 198 uM incubated for 72 hrs by MTS assay relative to control; assay type: functional; details: up to 198 µM; in short: as §1
# SK-MES-1 [34] = test: Cytotoxicity against human SK-MES-1 cells assessed as maximum inhibition of cell viability upto 198 uM incubated for 72 hrs by MTS assay relative to control; assay type: functional; details: up to 198 µM; in short: as §1
# BXPC-3 [35] = test: Cytotoxicity against human BXPC-3 cells assessed as maximum inhibition of cell viability upto 198 uM incubated for 72 hrs by MTS assay relative to control; assay type: functional; details: up to 198 µM; in short: as §1
# COLO 205 [36] = test: Cytotoxicity against human COLO 205 cells assessed as inhibition of cell viability incubated for 72 hrs by MTS assay; assay type: functional, cell-based; details: COLO 205, 72 h; in short: as §2
# MOLT-4 [37] = test: Cytotoxicity against human MOLT-4 cells assessed as maximum inhibition of cell viability upto 198 uM incubated for 72 hrs by MTS assay relative to control; assay type: functional; details: up to 198 µM; in short: as §1
# HL-60 [38] = test: Cytotoxicity against human HL-60 cells assessed as maximum inhibition of cell viability upto 198 uM incubated for 72 hrs by MTS assay relative to control; assay type: functional; details: up to 198 µM; in short: as §1
# [39] = Cytotoxicity against human ACHN-luc2 cells assessed as maximum inhibition of cell viability upto 198 uM incubated for 72 hrs by MTS assay relative to control; assay type: functional; details: up to 198 µM; in short: as §1
# BXPC-3 [40] = test: Cytotoxicity against human BXPC-3 cells assessed as inhibition of cell viability incubated for 72 hrs by MTS assay; assay type: functional, cell-based; details: BXPC-3, 72 h; in short: as §2
# KG-1 [41] = test: Cytotoxicity against human KG-1 cells assessed as inhibition of cell viability incubated for 72 hrs by MTS assay; assay type: functional, cell-based; details: KG-1, 72 h; in short: as §2
# PC-3 [42] = test: Cytotoxicity against human PC-3 cells assessed as inhibition of cell viability incubated for 72 hrs by MTS assay; assay type: functional, cell-based; details: PC-3, 72 h; in short: as §2
# CAKI-2 [43] = test: Cytotoxicity against human CAKI-2 cells assessed as maximum inhibition of cell viability upto 198 uM incubated for 72 hrs by MTS assay relative to control; assay type: functional; details: up to 198 µM; in short: as §1
# PANC-1 [44] = test: Cytotoxicity against human PANC-1 cells assessed as inhibition of cell viability incubated for 72 hrs by MTS assay; assay type: functional, cell-based; details: PANC-1, 72 h; in short: as §2
smiles,measurement,setting,value
CC(=O)O[C@H]1C(=O)[C@@]2(C)[C@H]([C@H](OC(=O)c3ccccc3)[C@]3(O)C[C@H](OC(=O)[C@H](O)[C@@H](NC(=O)c4ccccc4)c4ccccc4)C(C)=C1C3(C)C)[C@]1(OC(C)=O)CO[C@@H]1C[C@@H]2O [PACLITAXEL],Imax,PC-3 [1],62%
same,IC50,HT-29 [2],30 nM
same,IC50,HepG2 [3],60 nM
same,Imax,MCF7,75%
same,Imax,HepG2 [4],54%
same,IC50,RT112/84 [5],10 nM
same,Imax,NCI-H1975,75%
same,Imax,RL [6],63%
same,IC50,OVCAR-3 [7],4 nM
same,IC50,RL [8],7 nM
same,Imax,RT112/84 [9],77%
same,IC50,[10],4 nM
same,IC50,MIA PaCa-2 [11],3 nM
same,IC50,K562 [12],13 nM
same,IC50,A498 [13],20 nM
same,Imax,A498 [14],74%
same,IC50,A2780 [15],8 nM
same,Imax,A2780 [16],72%
same,Imax,HT-29 [17],79%
same,Imax,RPMI-8226 [18],95%
same,IC50,MOLT-4 [19],4 nM
same,Imax,[20],97%
same,IC50,RPMI-8226 [21],2 nM
same,Imax,MDA-MB-231,70%
same,Imax,PANC-1 [22],56%
same,Imax,MIA PaCa-2 [23],83%
same,IC50,5637 [24],2 nM
same,Imax,KG-1 [25],79%
same,IC50,HL-60 [26],12 nM
same,IC50,SK-MES-1 [27],10 nM
same,IC50,[28],20 nM
same,Imax,COLO 205 [29],90%
same,Imax,5637 [30],95%
same,IC50,CAKI-2 [31],10 nM
same,Imax,K562 [32],87%
same,Imax,OVCAR-3 [33],59%
same,Imax,SK-MES-1 [34],77%
same,Imax,BXPC-3 [35],85%
same,IC50,COLO 205 [36],10 nM
same,Imax,MOLT-4 [37],99%
same,Imax,HL-60 [38],97%
same,Imax,[39],47%
same,IC50,BXPC-3 [40],5 nM
same,IC50,KG-1 [41],68 nM
same,IC50,PC-3 [42],10 nM
same,Imax,CAKI-2 [43],78%
same,IC50,PANC-1 [44],3 nM
